From ChEMBL document CHEMBL1240502, “Therapeutic effects of cantharidin analogues without bridging ether oxygen on human hepatocellular carcinoma cells” (Eur J Med Chem, 2010)
Active and inactive are the calls of the source. No cut-off for these calls is given here.

How the values were obtained:
[1] = tested on: Hepatocyte; assay: Cytotoxicity against rat hepatocyte cells after 48 hrs by MTT assay; type: cell-based
How it was run: (§1)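 Cells seeded in 24-well plates at 1 × 10⁵ cells/well, allowed 12 h, then exposed to test chemical or vehicle for 48 h, in triplicate. Medium replaced with MTT in PBS (pH 7.4) for 4 h at 37 °C; formazan dissolved in DMSO and read at 540 nm. Viability = (test − background)/(control − background) × 100.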

[2] = tested on: SK-HEP1; assay: Cytotoxicity against human SKHEP1 cells after 48 hrs by MTT assay; type: functional, cell-based; conditions: SK-HEP1, 48 h; how it was run: as §1
[3] = tested on: HepG2; assay: Cytotoxicity against human HepG2 cells after 48 hrs by MTT assay; type: functional, cell-based; conditions: HepG2, 48 h; how it was run: as §1
[4] = tested on: SK-HEP1; assay: Cytotoxicity against human SKHEP1 cells at 50 uM after 48 hrs by MTT assay; type: functional, cell-based; how it was run: as §1
[5] = tested on: HepG2; assay: Cytotoxicity against human HepG2 cells at 50 uM after 48 hrs by MTT assay; type: functional, cell-based; how it was run: as §1
[6] = Cytotoxicity against rat hepatocyte cells assessed as survival at 200 uM after 48 hrs by MTT assay; type: cell-based; conditions: rat hepatocytes, read-out: Activity; how it was run: as §1
[7] = tested on: Hepatocyte; assay: Cytotoxicity against rat hepatocyte cells at 50 uM after 48 hrs by MTT assay; type: cell-based; conditions: hepatocytes; how it was run: as §1

Compound	IC50 [1] [µM]	IC50 [2] [µM]	IC50 [3] [µM]	Activity [4]	Activity [5]	viability at 48 h, 200 µM [6] [%]	Activity [7]
Cc1ccc2c(c1)C(=O)N(c1nccs1)C2=O	> 200	> 200	> 200	–	–	–	–
Cc1cnc(N2C(=O)C3C(C2=O)[C@H]2C=C[C@@H]3CC2)s1 (stereo partly drawn)	> 200	> 200	> 200	–	–	–	–
O=C1OC(=O)[C@H]2[C@@H]1[C@H]1C=C[C@@H]2C1	> 200	151	62	Active	Active	80	Non-toxic
O=C1C2C(C(=O)N1c1nc3ccccc3s1)[C@H]1C=C[C@@H]2CC1 (stereo partly drawn)	> 200	> 200	> 200	–	–	–	–
Cc1cnc(/N=C2\OC(=O)C3C2[C@@H]2C=C[C@H]3CC2)s1 (stereo partly drawn)	> 200	> 200	92	Active	Active	80	Non-toxic
Cc1cnc(N2C(=O)c3ccccc3C2=O)s1	> 200	> 200	> 200	–	–	–	–
O=C1OC(=O)c2cc(Oc3ccc4c(c3)C(=O)OC4=O)ccc21	> 200	199	121	Active	Active	80	Non-toxic
O=C1C2C(C(=O)N1c1nccs1)[C@H]1C=C[C@@H]2CC1 (stereo partly drawn)	> 200	> 200	> 200	–	–	–	–
O=C1OC(=O)C2C3CCC(O3)C12 (stereo not drawn) [DEMETHYL-CANTHARIDIN]	75	126	74	–	–	–	–
O=C1c2ccccc2C(=O)N1c1nccs1	> 200	> 200	> 200	–	–	–	–
C[C@@]12C(=O)OC(=O)[C@]1(C)[C@H]1CC[C@@H]2O1 [CANTHARIDIN]	21	34	11	–	–	–	–
Cc1ccc2c(c1)C(=O)N(c1nc3ccccc3s1)C2=O	> 200	> 200	> 200	–	–	–	–
